Results on two molecules are retold here after ChEMBL document CHEMBL1157428, “Ring-closing metathesis for the synthesis of a highly G-quadruplex selective macrocyclic hexaoxazole having enhanced cytotoxic potency” (Bioorg Med Chem Lett, 2008).

Usually pIC50 stands for the negative decadic logarithm of the IC50, by convention in mol/L. Read a high pIC50 as a small IC50.

pIC50: −log10 of the molar value. Active and inactive are the calls of the source. The rule behind the calls is not given here.

The species entered for assay [1] is Homo sapiens. Put plainly: Effect on thermal stability of G-quadruplex human telomeric DNA sequence d[T2G3(T2AG3)3A] assessed as transition temperature. A digest of the protocol: (§1)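 Thermal melting. Salmon testes duplex DNA at 15 μM base pairs, with macrocyclic ligand at 15 μM. Telomeric d[T2G3(T2AG3)3A] at 4 μM strand, with macrocyclic ligand at 20 μM. Buffer was 10 mM EPPS pH 7.5, with KCl added to 50 mM total K+. Transition temperature was taken for DNA with and without ligand.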

Assay [2] deals with P388. Put plainly: Cytotoxicity against mouse P388 cells by MTT assay. It counts as functional, cell-based.
Assay [3] is filed under the species Homo sapiens. Put plainly: Binding affinity to […] human telomeric DNA sequence d[T2G3(T2AG3)3A] assessed as transition temperature. The essentials:
as §1

Assay [4] can be described thus: Cytotoxicity against human KBH5.0 cells by MTT assay. It counts as functional, cell-based. Conditions: KBH5.0 cell. (Tetrazolium dyes change colour on reduction, which living cells bring about.)
Assay [5] is described as follows: Cytotoxicity against human KB3-1 cells by MTT assay. Conditions: KB 3-1. It counts as functional, cell-based.
The test system of assay [6] is Salmonidae. In words: Binding affinity to salmon testes duplex DNA assessed as transition temperature. A digest of the protocol: as §1
The test system of assay [7] is Salmonidae. Put plainly: Effect on thermal stability of salmon testes duplex DNA assessed as transition temperature. The essentials: as §1
Assay [8] in a line: Cytotoxicity against human KBV1 cells by MTT assay. To be noted: KB-V1. It counts as functional, cell-based.
A short description of assay [9]: Cytotoxicity against human RPMI8402 cells by MTT assay. It counts as functional, cell-based. Conditions: RPMI 8402.

As to `CC(C)[C@@H]1NC(=O)c2coc(n2)-c2coc(n2)-c2coc(n2)[C@H](C(C)C)NC(=O)c2coc(n2)-c2coc(n2)-c2coc1n2` [HEXAOXAZOLE DIVALINE], the result in assay [1] and in [3] was Active. Moreover, the pIC50 in assay [2] is 6.30; in assay [4], 6.30; in assay [5], 6.52; in assay [8], 5.10; in assay [9] it was 6.39. The result in assay [6] and in assay [7] was inactive.

Consider `CC(C)[C@@H]1NC(=O)c2coc(n2)-c2coc(n2)-c2coc(n2)C/C=C/c2coc(n2)-c2coc(n2)-c2coc1n2`, for which the result in [1] and in [3] was Active. The pIC50 in assay [2] was 7.35; in assay [4] it was 7.37; in assay [5] it was 7.42; in [8] it was 5.48; in [9], 7.60. Besides, the result in assay [6] and in assay [7] was inactive.
